Assay results reported in paper PMC10173409 (Science translational medicine, 2023).
Like-named read-outs stand apart in the source and are kept apart here.

How the values were obtained:
mouse corneal epithelium [1] = experiment: Corneal epithelial barrier function, fluorescein staining in vivo
[2] = test system: human telomerase-immortalized corneal epithelial (hTCEpi) cells; experiment: MTT cell viability; assay type: cell-based; conditions: discussion summary
Summary of the method: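 hTCEpi (telomerase-immortalized human corneal epithelial) cells incubated 24 h with test peptide at 200 μg/ml (0.02% w/v), with a scrambled peptide as control. Viability was read by MTT assay.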

mouse corneal epithelium [3] = experiment: Corneal wound healing; assay type: in vivo; conditions: 0.1% topical, 2.5 μg peptide three times within 24 h, 6 h and 24 h after wounding, vs saline and SC10, Fig. S1E
Summary of the method: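 C57BL/6J mice, both sexes, 10–12 wk, anesthetised i.p. with ketamine/dexmedetomidine, reversed with atipamezole. Central 2 mm corneal epithelium removed with blade. Wounds got topical saline or test peptide (2.5 μg) three times within 24 h. Defects stained with 0.38% fluorescein immediately, 6 h and 24 h post-injury; stained area measured. One cornea per mouse.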

[4] = test system: amikacin-resistant P. aeruginosa keratitis isolate, mouse corneas; experiment: Prophylaxis of P. aeruginosa keratitis; assay type: in vivo; conditions: 0.1% (5 μg) topical once 30 min before infection; 24 h; P < 0.01; Fig. 5D, E
Summary of the method: (§1)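 C57BL/6J mice (both sexes, 10-12 wk), anesthetized with ketamine/dexmedetomidine i.p. One cornea per mouse, scarified with three 26g-needle abrasions. 5 μl test peptide (0.1% in saline, 5 μg) applied once, 30 min before amikacin-resistant P. aeruginosa 10⁵ CFU or S. aureus 10⁶ CFU. At 24 h: homogenate CFU on tryptic soy agar; collagenase-digested corneas analysed by flow cytometry for CD45⁺, Ly6B.2⁺F4/80⁻ and F4/80⁺ cells. n = 8-10, two experiments.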

immune cells [5] = experiment: Toxic effect on immune cells; conditions: discussion summary
S. aureus, mouse corneas [6] = experiment: Treatment of established S. aureus keratitis; assay type: in vivo; conditions: for infectious load, S. aureus treatment: 5 μg in liposomes, 3 times daily, Fig. 7G
Summary of the method: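 C57BL/6J mice, both sexes, 10–12 wk. Corneas scarified with three 26g needle abrasions, inoculated with S. aureus 10⁶ CFU. From 24 h post-infection, 5 μg test peptide in 5 μl liposome mix (phosphatidylcholine/stearylamine/cholesterol) or liposome vehicle given topically three times daily for 1 or 3 days. Blinded daily scoring of four features (0–4 each, total 0–16). Endpoint CFU from corneal homogenates plated on tryptic soy agar.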

Pseudomonas aeruginosa = conditions: ref [20]; cited from earlier work
[7] = test system: cell surface/endosomal TLR3; experiment: media poly; assay type: cell-based, mouse; conditions: neutrophils, high-molecular-weight poly(I:C) 1 μg/ml added to media; Fig. 1D
Summary of the method: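 Thioglycolate-elicited mouse peritoneal neutrophils (collected day 1, DMEM/2% FBS) were stimulated with high-molecular-weight poly(I:C) (1 μg/ml) added to medium, alone or with test peptide, at 37°C/5% CO₂. Phospho-NFκB p65⁺ and phospho-IRF3⁺ cells were quantified by intracellular flow cytometry. Mean ± SD, N = 3 replicates.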

[8] = ref [20]; cited from earlier work
[9] = test system: amikacin-resistant P. aeruginosa, mouse corneas; experiment: Treatment of established P. aeruginosa keratitis; assay type: in vivo; conditions: for total leukocytes, neutrophils and macrophages, P. aeruginosa treatment: 3 times daily, as early as one day post-treatment, Fig. 6C-F; for disease severity over the 3-day treatment course, P. aeruginosa: 5 μg in liposomes topical 3 times daily
Summary of the method: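 Scarified C57BL/6J corneas (one per mouse) inoculated with amikacin-resistant P. aeruginosa (10⁵ CFU). From 24 h post-infection: test peptide in phosphatidylcholine/stearylamine/cholesterol liposomes (5 μg in 5 μl), or liposome vehicle, applied topically three times daily for 1 or 3 days. Blinded 0-16 clinical score from four opacity/epithelial features. Corneal CD45⁺ leukocytes, Ly6B.2⁺F4/80⁻ neutrophils and F4/80⁺ macrophages counted by flow cytometry.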

[10] = test system: TLR2, mouse peritoneal macrophages; experiment: TLR2 endocytosis in macrophages, flow cytometry; assay type: cell-based; conditions: peptide alone 200 μg/ml (LTA 500 ng/ml), 1 h; Fig. 4D
Summary of the method: (§2)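 Thioglycolate-elicited C57BL/6J peritoneal neutrophils (day 1) or adherent macrophages (day 3) incubated 1 h with test peptide alone. TLR2 localisation assessed by flow cytometry as cell-surface versus intracellular staining.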

[11] = test system: thioglycolate-elicited mouse peritoneal neutrophils; experiment: LPS/LTA-induced cytokine secretion from neutrophils, ELISA; assay type: cell-based; conditions: for dose dependence of cytokine inhibition, neutrophils: 50, 100 or 200 μg/ml, 8 h, Fig. S2; for cytokine suppression at 24 h, neutrophils: 24 h post-ligand stimulation, Fig. S3
Summary of the method: (§3)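 C57BL/6J mice injected i.p. with 1 ml 3% thioglycolate. Peritoneal neutrophils collected day 1 (DMEM), macrophages day 3 (RPMI, 6 h adherence), both 2% FBS, 1x10⁵ cells/well after RBC lysis. Stimulated with P. aeruginosa LPS or S. aureus LTA (500 ng/ml); test peptide (50, 100 or 200 μg/ml) added 30 min before or after. Incubated 8 or 24 h, 37°C/5% CO₂. Supernatant IL-6, TNFα, G-CSF, CXCL1, CXCL2, CXCL10 measured by ELISA.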

[12] = test system: thioglycolate-elicited mouse peritoneal macrophages; experiment: LPS/LTA-induced cytokine secretion from macrophages, ELISA; assay type: cell-based; conditions: for dose dependence of cytokine inhibition, macrophages: 50, 100 or 200 μg/ml, 8 h, Fig. S2; for cytokine suppression at 24 h, macrophages: 24 h post-ligand stimulation, Fig. S3
Summary of the method: as §3

hTCEpi cells = experiment: TUNEL assay of DNA fragmentation; assay type: cell-based, human; conditions: 24-h incubation, Fig. S1B
S. aureus, mouse corneas [13] = experiment: Prophylaxis of S. aureus keratitis; assay type: in vivo; conditions: 0.1% (5 μg) topical once 30 min before 10^6 CFU, 24 h; for bacterial burden, S. aureus prophylaxis: Fig. 5H; for immune cell infiltration, S. aureus prophylaxis: Fig. 5I, J
Summary of the method: as §1

[14] = test system: TLR2, mouse peritoneal neutrophils; experiment: TLR2 endocytosis in neutrophils, flow cytometry; assay type: cell-based; conditions: peptide alone 200 μg/ml (LTA 500 ng/ml), 1 h; Fig. 4C
Summary of the method: as §2

red blood cells = experiment: Hemolysis; assay type: cell-based; conditions: for toxic effect on blood cells: discussion summary; for hemolysis (amount of hemoglobin released): vs untreated samples, Fig. S1C
human MD2/TLR4 complex = experiment: MD2 blocking assay; assay type: binding; conditions: for inhibition of LPS binding to MD2/TLR4 beads (in words): 30-min preincubation, peptide 60 μM, FITC-LPS 1 μg/ml, Fig. 3A; for inhibition of LPS binding to MD2/TLR4 beads with soluble MD2: soluble MD2 1 μg/ml present during preincubation with peptide 60 μM, Fig. 3B
Summary of the method: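 Human MD2/TLR4-conjugated latex beads incubated with test peptide (60 μM), without or with soluble MD2 (1 μg/ml). Beads washed, then incubated with FITC-LPS (1 μg/ml). Percentage of LPS⁺ beads quantified by flow cytometry. Mean ± SEM, n = 3-5 independent experiments.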

MD2/TLR4 complex = experiment: LPS displacement assay; assay type: binding, human; conditions: 60 μM, 30 min; Fig. 3E
Summary of the method: (§4)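 Beads conjugated with human MD2/TLR4 complex or TLR2 were preincubated with FITC-LPS or FITC-LTA (1 μg/ml) respectively, PBS-washed, then mixed with test peptide (60 μM). Percentage of ligand-positive beads was measured by flow cytometry. Mean ± SEM, n = 3-5 independent experiments.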

TLR2 = experiment: LTA displacement assay; assay type: binding, human; conditions: 60 μM, 30 min; Fig. 3F
Summary of the method: as §4

bacteria = conditions: high-salt media; ref [49], [50]; cited from earlier work
[15] = ref [49], [50]; cited from earlier work
immune cells [16] = test system: immune cells
Staphylococcus aureus = conditions: ref [20]; cited from earlier work
[17] = ref [20]; cited from earlier work; remark: listed apart in the source

Substance | toxic effect on corneal epithelial cells [2] | barrier restoration after wounding (re-epithelialization) (mouse corneal epithelium [3]) | infiltrated leukocytes, neutrophils and macrophages, P. aeruginosa prophylaxis [4] | infectious load, S. aureus treatment (S. aureus, mouse corneas [6]) | total leukocytes, neutrophils and macrophages, P. aeruginosa treatment ([9]; 5 μg in liposomes) | corneal barrier function, fluorescein staining (mouse corneal epithelium [1]; mouse, in vivo) | TLR2 internalization, macrophages [10] | dose dependence of cytokine inhibition, neutrophils [11] | cytokine suppression at 24 h, neutrophils [11] | dose dependence of cytokine inhibition, macrophages [12] | cytokine suppression at 24 h, macrophages [12] | apoptosis (hTCEpi cells) | bacterial burden, S. aureus prophylaxis (S. aureus, mouse corneas [13]) | immune cell infiltration, S. aureus prophylaxis (S. aureus, mouse corneas [13]) | TLR2 internalization, neutrophils [14] | toxic effect on blood cells (red blood cells) | hemolysis (amount of hemoglobin released) (red blood cells) | inhibition of LPS binding to MD2/TLR4 beads (in words) (human MD2/TLR4 complex) | inhibition of LPS binding to MD2/TLR4 beads with soluble MD2 (human MD2/TLR4 complex) | disease severity over the 3-day treatment course, P. aeruginosa ([9]; Fig. 6A, B) | further results
Benzalkonium chloride [BAK, reference compound] |  |  |  |  |  |  |  |  |  |  |  |  |  |  |  |  |  |  |  |  | corneal barrier function, fluorescein staining (mouse corneal epithelium [1]; mice, one topical application at 0.1% in saline, Fig. S1D): high degree of fluorescein penetration
GGLSSVGGGS [KAMP10] | no detectable toxic effect | substantially accelerated | significantly reduced | substantially reducing the infectious load | substantially reduced | remained stain-free | triggered internalization of TLR2 | dose-dependent | effective suppression | dose-dependent | effective suppression | did not induce apoptosis | alleviated | alleviated | triggered internalization of TLR2 | no detectable toxic effect | no difference from the baseline of untreated samples | effectively inhibited subsequent LPS binding | inhibitory effect was abolished |  | toxic effect on immune cells (immune cells [5]): no detectable toxic effect; bactericidal mechanism, P. aeruginosa (Pseudomonas aeruginosa): perforated Pseudomonas aeruginosa membrane; p65 and IRF3 phosphorylation, media poly(I:C) [7]: inhibited p65 and IRF3 phosphorylation; binding affinity for LPS [8]: modest binding affinity; relative effect on disease severity, P. aeruginosa treatment ([9]; KAMP10 vs KAMP18C, 5 μg in liposomes, 1 DAT, Fig. 6A, B): effect more prominent
GLSGVGSGSG [SC10, reference compound] |  | in contrast to saline and SC10 |  |  |  | stain-free similarly to the SC10- or saline-treated controls |  |  |  |  |  |  |  |  |  |  |  | but not SC10, effectively inhibited |  | severity progression or lack of improvement | displacement of LPS from MD2/TLR4 beads (in words) (MD2/TLR4 complex): as opposed to SC10; displacement of LTA from TLR2 beads (in words) (TLR2): as opposed to SC10
LL-37 |  |  |  |  |  |  |  |  |  |  |  |  |  |  |  |  |  |  |  | severity progression or lack of improvement | bactericidal activity of LL-37 (bacteria): characterized bactericidal activities in high-salt media; LPS- and LTA-neutralizing activity [15]: known LPS- and LTA-neutralizing activities
RAIGGGLSSVGGGSSTIK [KAMP18C] | no detectable toxic effect | substantially accelerated | significantly reduced | substantially reducing the infectious load | substantially reduced | remained stain-free | triggered internalization of TLR2 | dose-dependent | effective suppression | dose-dependent | effective suppression | did not induce apoptosis | alleviated | alleviated | triggered internalization of TLR2 | no detectable toxic effect | no difference from the baseline of untreated samples | effectively inhibited subsequent LPS binding | inhibitory effect was abolished |  | toxic effect on immune cells (immune cells [16]): no detectable toxic effect; bactericidal mechanism, S. aureus (Staphylococcus aureus): caused major damage to the cell envelope of Staphylococcus aureus; relative effect on disease severity, S. aureus treatment (S. aureus, mouse corneas [6]; KAMP18C vs KAMP10, 5 μg in liposomes, Fig. 7A, B): more effective against S. aureus infection; binding affinity for LTA [17]: modest binding affinity
